Data set [1] in a line: Antiprion activity against PrPsc infected in dividing mouse ScN2a-cl3 cells assessed as reduction in prion load after 5 days by ELISA. The settings on record: N2a-cl3, 120 h. Type of data set: cell-based. In outline:
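ScN2a (RML-infected N2a) cells seeded at 40,000 cells/well in MEM with 10% FBS, GlutaMax, 500 µg/mL geneticin. Compounds added 4 h after seeding, 0.5% final DMSO. Incubated 5 days at 37 °C, 5% CO2. Lysates captured on D18-coated ELISA plates overnight at 4 °C, then HRP-D13 antibody 1 h. EC50 is the mean of three determinations.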
For orientation: In an ELISA, binding on a coated surface is turned into a signal by an enzyme label.

Another data set concerns Liver microsomes. In words: Metabolic stability in rat liver microsomes assessed as half life by LC-MS/MS analysis. Type of data set: ADME, Microsome. The gist of the method:
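Compound at 1 µM final (0.6% acetonitrile, 0.01% DMSO) in PBS pH 7.4. Incubated with rat hepatic microsomes (~0.3 mg/mL), 1 mM NADPH and 4 mM UDPGA or PBS at 37 °C. Samples taken at 0, 1, 10, 30 and 60 min and quenched in acetonitrile with carbamazepine internal standard. Remaining parent measured by LCMS; duplicate incubations. Midazolam and 4-nitrophenol served as controls.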

Data set [2] concerns MDCK. As to the kind of experiment: Permeability across basolateral to apical side MDR1-expressing MDCK cells. Format: ADME, cell-based, Canis lupus familiaris. As to conditions: dog; call rule not given here. The gist of the method:
(§1)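 MDR1-MDCK monolayers grown 5–10 days on 1 µm filters. Compound at 10 µM in HBSS pH 7.4 with 25 mM HEPES and 0.05% PS80, added to the apical or basolateral donor chamber. Receiver samples taken every 20 min and quantified by HPLC/UV/MS. Permeability coefficients calculated per interval and averaged; run in duplicate.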

Data set [3] deals with MDCK. In words: Permeability across apical to basolateral side MDR1-expressing MDCK cells. Format: ADME, cell-based, Canis lupus familiaris. The settings on record: dog. In outline:
as §1

In data set [4] the test system is Brain. In words: Drug uptake in FVB mouse brain at 40 to 210 mg/kg/day, po administered as part of liquid diet for 3 days. Format: ADME, organism-based. More on the design: route oral. As to conditions: in vivo, 72 h. The gist of the method: (§2)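 Wild-type FVB mice (~25 g), three per dose group sharing a cage. Compound was dissolved in PEG400 and diluted into a liquid diet of homogenized rodent feed, cocoa and water. Diet given ad libitum for 3 days; daily dose estimated from ~20 mL/day intake. Doses were 0, 40, 80, 130 or 210 mg/kg/day. After CO2 euthanasia, brain was homogenized with four-fold water and measured by LC-MS.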

In a further data set the test system is Nucleic Acid. In words: Ratio of drug level in FVB mouse to EC50 for PrPsc. The gist of the method: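 Brain (and plasma) levels in wild-type FVB mice given 0, 40, 80, 130 or 210 mg/kg/day for 3 days in liquid rodent diet (PEG400 stock diluted with feed, cocoa, water), 3 mice per dose. At an arbitrary point after feeding (pseudo steady-state), brain homogenised and assayed by LC-MS. Levels set against the mean EC50 from 3 determinations in ScN2a-cl3 cells (5-day PrPSc ELISA).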

Data set [5] concerns Brain. In words: Drug uptake in FVB mouse brain at 130 mg/kg/day, po administered as part of liquid diet for 3 days. Format: ADME, organism-based. More on the design: route oral. The settings on record: in vivo, 72 h. In outline:
as §2

These results are taken from ChEMBL document CHEMBL1671787, “2-Aminothiazoles as therapeutic leads for prion diseases” (J Med Chem, 2011).

Structures are written as SMILES. A value given as a limit tells only on which side of the number the result lay.

In the case of `COc1ccc(-c2csc(Nc3ccc4ccccc4c3)n2)cc1OC`, in data set [1], the 50% effective concentration (EC50) amounted to 390 nM. Turning to `COc1ccc(-c2csc(Nc3ccc(C)cn3)n2)cc1`, the EC50 in data set [1] is 3030 nM. On the same count and under the same terms, with `c1ccc(-c2cc(-c3csc(Nc4cc5ccccc5cn4)n3)on2)cc1` the figure was 800 nM; with `COc1ccnc(Nc2nc(-c3cc(-c4ccccc4)no3)cs2)c1`, 250 nM; with `COc1ccc(-c2csc(C(=O)Nc3cc4ccccc4cn3)n2)cc1OC`, more than 10000 nM. On the same count and under the same terms, to `COc1ccc(-c2csc(N(C)c3cc4ccccc4cn3)n2)cc1OC` belongs 140 nM; to `COc1ccc(-c2csc(Nc3cccc(C)n3)n2)cc1OC`, 3010 nM. Regarding `COc1ccc(Nc2nc(-c3ccc(OC)c(OC)c3)cs2)nc1`, the t1/2 in the data set with Liver microsomes came out at 45 min. For `COc1ccc(-c2csc(Nc3ncccc3C)n2)cc1OC`, the EC50 in data set [1] was 7290 nM. The same measure, in the same setting: with `COc1ccc(-c2csc(Nc3cc4ccccc4cn3)n2)cc1` the figure was 340 nM. As to `Cc1ccc(Nc2nc(-c3c(-c4ccccc4)noc3C)cs2)nc1`, the values for the permeability in the data set with MDCK [2] and in the data set on MDCK [3] were 8.6 ×10⁻⁶ cm/s and 11.2 ×10⁻⁶ cm/s, respectively. For the same compound, the t1/2 in the data set with Liver microsomes turned out to be 19 min. The EC50 in data set [1] was more than 26000 nM. Take `c1ccc(-c2cc(-c3csc(Nc4ccncc4)n3)on2)cc1`: the EC50 in data set [1] was found to be 4420 nM. Still for that read-out and setting: to `Cc1ccc(Nc2nc(C)cs2)nc1` belongs more than 32000 nM; to `Cc1ccc(Nc2nc(-c3ccccn3)cs2)nc1`, 860 nM.

For the compound `Cc1ccc(Nc2nc(-c3ccccc3)cs2)nc1`, the t1/2 in the data set with Liver microsomes was found to be 10 min. In addition, the EC50 in data set [1] worked out at 7880 nM. As to `Cc1csc(Nc2cc3ccccc3cn2)n1`, in data set [1], the EC50 is more than 32000 nM.

With `COc1cc2c(cc1OC)-c1nc(Nc3ccc(C)cn3)sc1C2`, the EC50 in data set [1] came to 5590 nM. As to `COc1ccc(NC(=O)c2csc(Nc3ccc(C)cn3)n2)cc1OC`, the EC50 in data set [1] was 2440 nM. On the same count and under the same terms, with `COc1ccccc1-c1csc(Nc2ccc(C)cn2)n1` the figure was more than 29000 nM; with `CNc1nc(-c2ccc(OC)c(OC)c2)cs1`, more than 32000 nM. Consider `Cc1ccc(Nc2nc(-c3ccc(-c4ccccn4)s3)cs2)nc1`, for which, in data set [1], the EC50 came to 1230 nM. For the compound `Cc1ccc(Nc2nc(-c3cc(-c4ccccc4)no3)cs2)nc1`, the permeability in the data set on MDCK [2] is recorded as 8.3 ×10⁻⁶ cm/s; in the data set with MDCK [3], 6.8 ×10⁻⁶ cm/s. The Drug uptake result in the data set with Brain [4] and with Brain [5] was “Active” throughout. In addition, the t1/2 in the data set on Liver microsomes turned out to be 151 min. Further, the Ratio with Nucleic Acid came to 25. Moreover, the EC50 in data set [1] was 940 nM. `COc1ccc(-c2csc(Nc3ncccn3)n2)cc1OC`: in data set [1], the EC50 came to 3930 nM. The same measure, in the same setting: with `Cc1cccc(Nc2nc(-c3cc(-c4ccccc4)no3)cs2)n1` the figure was 820 nM; with `c1ccc(-c2cc(-c3csc(Nc4ccccn4)n3)on2)cc1`, 600 nM. On the same count and under the same terms, with `FC(F)(F)Oc1ccc(-c2csc(Nc3cc4ccccc4cn3)n2)cc1` the figure was more than 32000 nM; with `COc1ccc(-c2csc(Nc3ccc(C)cn3)n2)cc1OC`, 790 nM. On to `c1ccc(-c2csc(Nc3cc4ccccc4cn3)n2)cc1`, for which the EC50 in data set [1] worked out at 3080 nM.

Take `COc1ccc(-c2csc(N(C(C)=O)c3cc4ccccc4cn3)n2)cc1OC`: the EC50 in data set [1] worked out at 81 nM. Take `COc1ccc(-c2csc(NC(=O)c3cc4ccccc4cn3)n2)cc1OC`: the EC50 in data set [1] amounted to 8180 nM.

For `COc1ccc(-c2csc(Nc3ccc(C(F)(F)F)cn3)n2)cc1OC`, the permeability in the data set with MDCK [2] stood at 8.7 ×10⁻⁶ cm/s; in the data set with MDCK [3], 9.4 ×10⁻⁶ cm/s. In addition, the t1/2 with Liver microsomes came to 150 min. For the same compound, the EC50 in data set [1] came out at 2530 nM. Turning to `COc1ccc(-c2csc(Nc3cccc4ccccc34)n2)cc1OC`, the EC50 in data set [1] is more than 32000 nM.

For the compound `c1ccc(-c2ccc(-c3csc(Nc4cc5ccccc5cn4)n3)s2)nc1`, the EC50 in data set [1] came to 2010 nM.

For the compound `COc1ccc(-c2csc(Nc3cnccn3)n2)cc1OC`, the EC50 in data set [1] is 15600 nM. Same read-out and setting: with `Cc1ccnc(Nc2nc(-c3cc(-c4ccccc4)no3)cs2)c1` the figure was 1270 nM. The same measure, in the same setting: to `COc1ccc(Nc2nc(-c3cc(-c4ccccc4)no3)cs2)nc1` belongs 230 nM; to `c1ccc2cc(Nc3nc(-c4ccncc4)cs3)ncc2c1`, 310 nM; to `FC(F)(F)c1csc(Nc2cc3ccccc3cn2)n1`, 8660 nM.

For `COc1ccc(-c2csc(Nc3cc(C)ccn3)n2)cc1OC`, in data set [1], the EC50 was determined as 1000 nM. With `COc1ccc(-c2csc(Nc3cc4ccccc4cn3)n2)cc1OC`, the t1/2 in the data set with Liver microsomes came to 83 min.

Consider `Cc1ccc(Nc2nc(-c3ccncc3)cs2)nc1`, for which the permeability in the data set on MDCK [2] stood at 42.3 ×10⁻⁶ cm/s; in the data set on MDCK [3] it was 32.6 ×10⁻⁶ cm/s. Further, the t1/2 in the data set with Liver microsomes was 20 min. In addition, in data set [1], the EC50 was 1570 nM.

With `Cc1ccc(Nc2nc3c(s2)Cc2ccccc2-3)nc1`, the EC50 in data set [1] stood at 2440 nM. With `COc1ccc(-c2csc(Nc3ccc4ccccc4n3)n2)cc1OC`, the permeability with MDCK [2] was 8.9 ×10⁻⁶ cm/s; with MDCK [3] it was 9.2 ×10⁻⁶ cm/s. For the same compound, the t1/2 with Liver microsomes was found to be 69 min. In data set [1], the EC50 was determined as 430 nM.

One may read the EC50 as the midpoint of the concentration-response curve.
